pIC50: −log10 of the molar value. One block for each molecule: values may come before it. Calls of active or inactive are those of the source. The calls are words filed in the database; no cut-off is given here.
How the values were obtained:
[1] = target: T1, Histone acetyltransferase p300 (Homo sapiens, UniProt Q09472); assay: Inhibition of GST-p300 HAT expressed in bacteria assessed as histone acetylation
Summary of the method: (§1)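 Recombinant histones H1, H2A, H2B, H3 and H4 were acetylated in vitro by the p300 HAT domain. Compounds were tested at 25–400 µM, or from 0.19 µM for one compound. Acetylated histones were detected by gel autoradiography, with Coomassie staining for total histone. IC50 was taken from densitometric dose–response curves, as the mean of at least three separate experiments.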

[2] = target: T1, Histone acetyltransferase p300; assay: Inhibition of full length GST-p300 expressed in Sf9 cells assessed as histone acetylation
[3] = target: T1, Histone acetyltransferase p300; assay: Inhibition of GST-p300 HAT assessed as histone acetylation
Summary of the method: as §1, with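 “domain.” for “domain. Compounds were tested at 25–400 µM, or from 0.19 µM for one compound.”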

[4] = target: Histone acetyltransferase KAT2A (Homo sapiens) (UniProt Q92830); assay: Activity of GST-GCN5 assessed as HAT activity at 5 uM
Summary of the method: (§2)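 The same in vitro HAT assay was run with equal molar amounts of p300, PCAF and GCN5, each with a test compound at 5 or 21 µM. Acetylation was quantified by densitometry and expressed as percent variation from the DMSO-treated sample. Values are the mean of three independent experiments ± standard error.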

[5] = tested on: HeLa; assay: Reduction of acetylation in HeLa cells expressing H2B-EYFP at 40 uM; type: functional, Homo sapiens; set-up: scale not given: the % may be the effect or the level left
Summary of the method: (§3)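 HeLa cells stably expressing H2B-EYFP were grown in 10% FCS-DMEM and treated with 20 or 40 µM compound or DMSO. Cells were then immunostained for acetyl-H3. Mean anti-acetyl-H3 fluorescence was normalized to H2B-EYFP fluorescence in the same cells and expressed as percent inhibition versus DMSO. Each of three independent experiments analyzed 150 cells; mean and standard error are reported.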

[6] = tested on: HeLa; assay: Reduction of acetylation in HeLa cells expressing H2B-EYFP at 20 uM; type: functional, Homo sapiens; set-up: scale not given: the % may be the effect or the level left; summary of the method: as §3
[7] = target: T1, Histone acetyltransferase p300; assay: Activity of GST-p300 HAT assessed as HAT activity at 5 uM; summary of the method: as §2
[8] = tested on: HeLa; assay: Cytotoxicity in HeLa cells expressing H2B-EYFP above 20 uM; type: functional, cell-based; details: Homo sapiens, in the assay text read “above 40 uM” for “above 20 uM”
Summary of the method: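 Cell toxicity in compound-treated H2B-EYFP HeLa cells was scored as decreased H2B-EYFP fluorescence.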

[9] = target: Histone acetyltransferase KAT2B (Homo sapiens) (UniProt Q92831); assay: Activity of GST-PCAF assessed as HAT activity at 21 uM; summary of the method: as §2
[10] = target: T1, Histone acetyltransferase p300; assay: Activity of GST-p300 HAT assessed as HAT activity at 21 uM; summary of the method: as §2
[11] = tested on: HeLa; assay: Acetylation of H3 in HeLa cells expressing H2B-EYFP upto 200 uM; type: functional, cell-based; details: Homo sapiens
Summary of the method: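 H2B-EYFP HeLa cells in 10% FCS-DMEM were treated with various compound concentrations up to 200 µM, then immunostained with anti-acetyl-H3 antibodies. H2B-EYFP fluorescence served as an internal control for protein expression.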

[12] = target: Histone acetyltransferase KAT2A (Homo sapiens) (UniProt Q92830); assay: Activity of GST-GCN5 assessed as HAT activity at 21 uM; summary of the method: as §2

T1 sequence (Q09472 whole entry, the tested form may be a part): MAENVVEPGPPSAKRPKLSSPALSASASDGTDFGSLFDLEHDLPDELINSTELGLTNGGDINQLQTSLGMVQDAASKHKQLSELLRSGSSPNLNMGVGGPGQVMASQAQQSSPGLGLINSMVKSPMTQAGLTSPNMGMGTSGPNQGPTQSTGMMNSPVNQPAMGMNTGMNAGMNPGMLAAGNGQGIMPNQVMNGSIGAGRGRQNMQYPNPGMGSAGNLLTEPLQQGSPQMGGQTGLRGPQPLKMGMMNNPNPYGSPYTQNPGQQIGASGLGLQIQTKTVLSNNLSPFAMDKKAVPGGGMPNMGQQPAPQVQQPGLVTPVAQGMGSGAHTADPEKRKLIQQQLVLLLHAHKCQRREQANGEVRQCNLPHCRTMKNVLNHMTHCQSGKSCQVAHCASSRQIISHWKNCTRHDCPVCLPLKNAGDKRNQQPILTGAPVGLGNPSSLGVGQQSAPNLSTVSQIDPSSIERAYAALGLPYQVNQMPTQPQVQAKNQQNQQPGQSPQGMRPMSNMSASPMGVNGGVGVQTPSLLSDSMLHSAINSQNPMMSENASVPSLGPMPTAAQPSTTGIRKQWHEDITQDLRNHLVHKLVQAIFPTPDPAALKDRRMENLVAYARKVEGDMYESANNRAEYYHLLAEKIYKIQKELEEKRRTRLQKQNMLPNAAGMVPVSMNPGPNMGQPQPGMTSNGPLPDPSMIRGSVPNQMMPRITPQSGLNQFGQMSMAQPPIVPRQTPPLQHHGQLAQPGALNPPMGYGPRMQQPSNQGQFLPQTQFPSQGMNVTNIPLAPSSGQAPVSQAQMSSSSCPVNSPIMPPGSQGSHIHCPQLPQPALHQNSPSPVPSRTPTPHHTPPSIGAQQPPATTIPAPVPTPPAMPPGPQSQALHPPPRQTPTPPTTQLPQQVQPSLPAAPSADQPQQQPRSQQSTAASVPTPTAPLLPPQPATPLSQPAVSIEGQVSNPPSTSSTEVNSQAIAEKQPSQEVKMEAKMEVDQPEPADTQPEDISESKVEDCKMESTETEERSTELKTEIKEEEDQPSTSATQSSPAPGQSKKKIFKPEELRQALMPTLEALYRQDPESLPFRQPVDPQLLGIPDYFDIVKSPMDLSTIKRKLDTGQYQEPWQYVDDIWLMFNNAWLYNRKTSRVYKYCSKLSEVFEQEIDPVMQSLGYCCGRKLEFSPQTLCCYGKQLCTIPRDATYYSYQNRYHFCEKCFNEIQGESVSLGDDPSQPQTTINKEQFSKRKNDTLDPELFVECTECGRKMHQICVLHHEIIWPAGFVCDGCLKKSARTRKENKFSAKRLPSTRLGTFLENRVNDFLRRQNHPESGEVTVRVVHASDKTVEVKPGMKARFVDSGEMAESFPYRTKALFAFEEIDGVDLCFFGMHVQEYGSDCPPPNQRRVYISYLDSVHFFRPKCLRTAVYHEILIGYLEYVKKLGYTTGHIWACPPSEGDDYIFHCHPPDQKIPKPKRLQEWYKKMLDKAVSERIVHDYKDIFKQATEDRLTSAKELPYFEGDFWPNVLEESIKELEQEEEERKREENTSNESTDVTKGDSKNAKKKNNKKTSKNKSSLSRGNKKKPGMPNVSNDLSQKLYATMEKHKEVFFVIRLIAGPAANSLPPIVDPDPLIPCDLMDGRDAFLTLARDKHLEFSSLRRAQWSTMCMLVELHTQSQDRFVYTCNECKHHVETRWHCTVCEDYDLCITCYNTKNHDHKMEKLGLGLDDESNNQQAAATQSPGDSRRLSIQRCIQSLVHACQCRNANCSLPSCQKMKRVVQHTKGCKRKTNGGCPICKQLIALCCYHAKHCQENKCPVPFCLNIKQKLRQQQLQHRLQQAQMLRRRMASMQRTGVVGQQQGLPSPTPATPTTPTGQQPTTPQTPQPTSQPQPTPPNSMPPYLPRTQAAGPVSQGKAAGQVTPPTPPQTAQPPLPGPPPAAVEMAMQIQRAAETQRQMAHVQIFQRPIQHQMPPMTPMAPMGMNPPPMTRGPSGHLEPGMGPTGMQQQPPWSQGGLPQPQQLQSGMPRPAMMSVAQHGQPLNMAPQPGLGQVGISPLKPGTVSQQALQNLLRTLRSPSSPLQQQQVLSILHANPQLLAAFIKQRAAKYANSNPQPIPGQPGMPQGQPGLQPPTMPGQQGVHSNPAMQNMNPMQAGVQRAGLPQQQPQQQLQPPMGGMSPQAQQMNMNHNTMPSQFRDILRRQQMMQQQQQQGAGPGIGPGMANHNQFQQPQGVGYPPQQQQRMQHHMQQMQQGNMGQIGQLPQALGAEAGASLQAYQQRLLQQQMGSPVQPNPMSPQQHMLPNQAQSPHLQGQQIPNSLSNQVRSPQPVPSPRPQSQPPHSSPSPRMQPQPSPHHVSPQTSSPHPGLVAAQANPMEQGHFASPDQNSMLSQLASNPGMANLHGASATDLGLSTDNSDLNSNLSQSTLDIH
Histone acetyltransferase KAT2A (Homo sapiens), sequence (Q92830 2-837 limits assumed): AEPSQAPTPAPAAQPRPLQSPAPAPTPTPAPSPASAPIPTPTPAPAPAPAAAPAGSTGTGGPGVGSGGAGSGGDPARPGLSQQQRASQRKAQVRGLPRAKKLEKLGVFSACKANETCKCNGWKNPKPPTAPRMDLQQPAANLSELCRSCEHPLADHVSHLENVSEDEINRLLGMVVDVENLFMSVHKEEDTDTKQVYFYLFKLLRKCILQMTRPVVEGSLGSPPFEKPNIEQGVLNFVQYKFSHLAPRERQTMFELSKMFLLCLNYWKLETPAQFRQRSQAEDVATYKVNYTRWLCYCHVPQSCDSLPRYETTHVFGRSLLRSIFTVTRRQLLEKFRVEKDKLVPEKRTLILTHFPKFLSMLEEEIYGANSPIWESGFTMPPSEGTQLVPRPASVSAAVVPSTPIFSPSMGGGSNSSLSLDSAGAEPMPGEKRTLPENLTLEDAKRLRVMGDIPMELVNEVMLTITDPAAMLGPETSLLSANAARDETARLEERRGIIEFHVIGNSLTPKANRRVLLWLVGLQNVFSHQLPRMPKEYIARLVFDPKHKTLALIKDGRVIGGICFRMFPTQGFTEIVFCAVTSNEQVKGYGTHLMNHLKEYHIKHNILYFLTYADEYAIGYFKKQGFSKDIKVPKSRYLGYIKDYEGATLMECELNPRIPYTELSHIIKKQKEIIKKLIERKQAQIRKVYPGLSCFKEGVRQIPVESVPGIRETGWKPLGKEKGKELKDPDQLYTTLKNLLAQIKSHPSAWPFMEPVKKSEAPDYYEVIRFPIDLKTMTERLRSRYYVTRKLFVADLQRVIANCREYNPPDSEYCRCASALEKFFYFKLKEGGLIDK
Histone acetyltransferase KAT2B (Homo sapiens), sequence (Q92831 whole entry, looked up): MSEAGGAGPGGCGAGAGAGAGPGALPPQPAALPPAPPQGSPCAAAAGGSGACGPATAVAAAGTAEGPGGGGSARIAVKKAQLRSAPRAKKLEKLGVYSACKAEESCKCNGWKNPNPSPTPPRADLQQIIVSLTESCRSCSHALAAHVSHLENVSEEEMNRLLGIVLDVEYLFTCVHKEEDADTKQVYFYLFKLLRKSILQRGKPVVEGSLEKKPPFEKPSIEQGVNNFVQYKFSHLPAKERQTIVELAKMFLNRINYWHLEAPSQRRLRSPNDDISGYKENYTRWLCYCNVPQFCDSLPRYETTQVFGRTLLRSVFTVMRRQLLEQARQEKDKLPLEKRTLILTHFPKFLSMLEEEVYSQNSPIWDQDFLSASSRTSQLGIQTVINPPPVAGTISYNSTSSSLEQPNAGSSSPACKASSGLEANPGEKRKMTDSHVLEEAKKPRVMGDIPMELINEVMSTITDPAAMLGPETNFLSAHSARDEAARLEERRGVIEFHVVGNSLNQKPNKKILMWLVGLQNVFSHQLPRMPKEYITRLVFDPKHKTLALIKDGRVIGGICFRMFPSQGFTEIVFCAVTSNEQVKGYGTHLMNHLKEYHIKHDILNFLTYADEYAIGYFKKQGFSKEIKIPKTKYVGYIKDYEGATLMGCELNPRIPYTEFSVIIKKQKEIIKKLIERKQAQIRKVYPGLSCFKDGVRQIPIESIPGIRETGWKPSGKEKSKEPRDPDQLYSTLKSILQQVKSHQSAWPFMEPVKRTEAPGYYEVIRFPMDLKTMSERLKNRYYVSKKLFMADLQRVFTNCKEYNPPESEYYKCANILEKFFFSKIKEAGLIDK

Compound: COc1cc(/C=C/C(=O)CC(=O)/C=C/c2ccc(O)c(OC)c2)ccc1O
Activity [1]: inactive
Activity [2]: inactive

Compound: O=C(/C=C(O)/C=C/c1ccc(O)c(O)c1)/C=C/c1ccc(O)c(O)c1
pIC50 [3]: 4.34

Compound: O=C1/C(=C/c2ccc(O)c(Br)c2)CCC/C1=C\c1ccc(O)c(Br)c1
Activity [4]: 70%
Activity [5]: > 50%
Activity [6]: 30%
Activity [7]: 50%
Activity [8]: Active
pIC50 [3]: 5.30

Compound: COc1cc(/C=C2\CCC/C(=C\c3ccc(O)c(OC)c3)C2=O)ccc1O [CYCLOVALONE]
pIC50 [3]: 3.95

Compound: O=C(/C=C(O)/C=C/c1ccc(O)c(Br)c1)/C=C/c1ccc(O)c(Br)c1
pIC50 [3]: 4.48

Compound: O=C1/C(=C/c2ccc(O)c(C(=O)O)c2)CCC/C1=C\c1ccc(O)c(C(=O)O)c1
pIC50 [3]: 3.77

Continued, in another order:

pIC50 [3]: 3.63
Compound: O=C1/C(=C/c2ccc(O)c(O)c2)CCC/C1=C\c1ccc(O)c(O)c1

Activity [9]: 68%
Activity [10]: 50%
pIC50 [3]: 4.68
Activity [12]: 38%
Compound: O=C(/C=C(O)/C=C/c1ccc(O)c(C(=O)O)c1)/C=C/c1ccc(O)c(C(=O)O)c1
Activity [11]: inactive
